From PubChem
KLK7 zymogen act: proKLK7 (human) activation, primary screen | activation, % at 7 µM | purified proKLK7, EDANS-DABCYL substrate fluorescence; 100% is mature enzyme control, 0% vehicle | 370,000 compounds, 0.9% hits;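 active means activation above the mean of all tested compounds plus 3 SD, computed per campaign excluding outliers beyond control limits, cut at about 13% in these data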
Target sequence (P49862 whole entry, looked up): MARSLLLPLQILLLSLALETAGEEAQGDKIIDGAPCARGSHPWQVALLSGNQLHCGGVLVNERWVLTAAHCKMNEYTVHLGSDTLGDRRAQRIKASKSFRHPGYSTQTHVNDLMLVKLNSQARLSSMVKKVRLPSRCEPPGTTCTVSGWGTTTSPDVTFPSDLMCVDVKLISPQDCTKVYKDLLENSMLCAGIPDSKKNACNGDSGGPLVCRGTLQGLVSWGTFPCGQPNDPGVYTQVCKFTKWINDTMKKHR
T cell HTS: T cell immune modulation candidate. 2C CD8+ T cell-vesicle binding, flow cytometry; hits give low values. response (vesicle binding), % at 7 µM. 330,000 compounds, 0.068% hits. AID 2052;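 active means response, share of CD8 T cells binding vesicles, and their 90th percentile fluorescence all below set limits, cut at about 80% in these data, passing the limit was not always enough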;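 further: values below 100% mean blocked vesicle binding to the CD8+ T cells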
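material = purified 2C TCR transgenic mouse naive CD8+ T cells | controls = Unloaded micro-vesicles (low), QL9 vesicles with 0.7% DMSO (high) | detection = cytometric PE anti-B7-1 and Alexa647 anti-CD8 signals after 1% paraformaldehyde fixation | incubation = binding step 1.5 h, 37 °C, antibody labelling 20 min, ice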
CR mimetic SO: caloric restriction mimetics inhibiting age-related superoxide in yeast; S. cerevisiae aged cells, superoxide DHE fluorescence; hits give low values; superoxide response (% of plate mean), % at 10 µM; 330,000 compounds, 0.18% hits; AID 2690;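 active means superoxide response under a set limit, about three screen SD below normal, cut at about 65% in these data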;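 further: yeast aged for seven days with compound at 30 °C before DHE staining; 100% = average MFI of all compound-treated wells on the plate with controls excluded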
MIN6 prolif-1: inducers of beta-cell replication in MIN6 cells | 330,000 compounds, 0.29% hits | AID 2380 | proliferation, % at 10 µM | MIN6 cells proliferation, ATPlite luminescence, 48 h; cells starved in 0.2% serum; 100% = growth in 10% serum;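 active means compounds whose signal lies at least 3.5 SD above the mean of all wells on their plate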;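 further: 0% = DMSO-treated cells in low-serum medium and 100% = 10% serum control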
Rce1 inhib: blocks yeast Ras-converting enzyme; Q03530; yeast membranes, quenched prenylated peptide cleavage fluorescence; calls only; 290,000 compounds, 0.27% hits; AID 2563;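 active means fall in fluorescence gain of 50% or more versus controls, with final raw signal at or below 3038400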;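 further: plate controls were neutral control wells for no effect and wells lacking membranes for full effect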
Target sequence (Q03530 whole entry, looked up): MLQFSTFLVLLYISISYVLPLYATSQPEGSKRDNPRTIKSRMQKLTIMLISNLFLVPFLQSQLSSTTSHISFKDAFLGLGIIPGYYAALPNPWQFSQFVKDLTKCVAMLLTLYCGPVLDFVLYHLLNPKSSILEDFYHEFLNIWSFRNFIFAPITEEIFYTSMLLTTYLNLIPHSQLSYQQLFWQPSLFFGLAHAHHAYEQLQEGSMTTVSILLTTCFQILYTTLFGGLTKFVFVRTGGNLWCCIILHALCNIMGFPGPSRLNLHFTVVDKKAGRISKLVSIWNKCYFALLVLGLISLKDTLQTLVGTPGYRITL
V-ATPase pHluor: yeast V-ATPase proton transport regulation by pHLuorin; 350,000 compounds, 0.37% hits; response, % at 10 µM; S. cerevisiae, pHLuorin cytosolic pH fluorescence; in the data active means response mostly above about 7.3%, no sharp cut-off; inactive means mostly below about 5.4%; further: actives read high
MIN6 prolif-2: MIN6 beta-cell replication induction, confirmed; shares compounds with MIN6 prolif-1; proliferation increase, % at 50 µM; AID 463095; MIN6 beta-cell proliferation, ATPlite luminescence, 48 h; cells kept in 0.2% serum; scaled between 0.2% and 10% serum; 920 tested, under 10 active;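 active means proliferation increase above 40% at any of the four tested concentrations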
* hit, by the source's call; i = inactive; / = no result given. Hits are enriched below; roughly 1.9% of the tested compounds scored in any of these assays.

SMILES	KLK7 zymogen act	T cell HTS	CR mimetic SO	MIN6 prolif-1	Rce1 inhib	V-ATPase pHluor	MIN6 prolif-2
Cc1nn(-c2ccccc2)c2sc(-c3nnc(SCC(=O)O)o3)cc12	2	498	118	5.1*	i	0	-2
Clc1ccccc1N1CCN(c2ncnc3nc[nH]c23)CC1	0	520	106	13*	i	-2	1
Cc1cc(C)cc(C(=O)N(c2ccccn2)C(C)c2ccco2)c1 (configuration not stated)	0	518	110	0	i	1	/
CCN1C(=O)/C(=C2/SC(C)=C(C)N2CC)SC1=S	0	553	100	7.5*	i	-1	1
CC1(C)CNC(=O)CC(C)(C)N1O	1	160	90	6.6*	i	0	-4
Cc1cc(C)c(S(=O)(=O)c2ccccc2)c(Cl)n1	1	i	107	4.9*	i	-1	-1
Nc1ncnc(N2CCc3ccccc32)c1[N+](=O)[O-]	0	202	100	20*	i	4	9
CCc1onc(C)c1C(=O)O	0	176	90	7.5*	i	0	-3
O=[N+]([O-])c1cccc(/C=N/n2c(-c3cccnc3)n[nH]c2=S)c1	0	171	132	-1	i	3	/
Nc1nc(CSc2nc3ccccc3s2)nc(N2CCCCC2)n1	1	369	97	9.0*	i	/	2
C=CCOn1c(=O)c(-c2ccc(F)cc2)[n+]([O-])c2ccccc21	0	/	/	11*	i	-2	3
Cc1ccc(F)cc1NC(=O)Nc1cc(C(C)(C)C)nn1C	0	339	104	6.9*	i	-1	-3
C=CCN1C(=O)[C@@H](CC(=O)NCc2ccc(OC)c(OC)c2)[C@]2(C(=O)OCC)CCCCC/C=C/12	0	/	/	/	/	/	/
COc1ccccc1C(=O)c1cc2ccc(O)cc2oc1=O	0	214	107	-3	i	2	/
CN(C(=O)COC(=O)c1cccc(S(=O)(=O)N2CCCCCC2)c1)C1CCS(=O)(=O)C1 (configuration not stated)	0	345	104	5	i	-4	/
CCOC(=O)C1=C(COC(=O)c2sccc2C)NC(=O)NC1C (configuration not stated)	0	194	95	11*	/	4	4
CC(C)Nc1nc(NC(C)(C)C)nc(Oc2ccc(=O)n(-c3ccccc3)n2)n1	0	377	89	7.5*	i	1	-6
c1cc(-c2nnc3sc(C4CCCCC4)nn23)ccn1	0	332	106	9.0*	i	0	3
CCCC(=O)OC[C@H]1CN(C2CCCC2)S(=O)(=O)c2c(F)cccc2O1	0	/	/	/	/	/	/
C1CCCN(c2nc3nonc3nc2N2CCCCCC2)CC1	-1	283	100	0	i	0	/
Fc1ccccc1N1CCN(c2ncnc3nc[nH]c23)CC1	1	352	97	11*	i	2	0
COc1ccc(NC(C)=O)cc1S(=O)(=O)Nc1ccc2c(c1)OCCO2	0	212	90	7.9*	i	2	-3
Cc1ccccc1-c1cc2nc(-c3ccc([N+](=O)[O-])cc3)cc(=O)n2[nH]1	0	266	96	1	i	0	/
CNc1cccc(-c2ccc(C(C)=O)s2)n1	1	/	/	/	/	/	/
CCOC(=O)c1ccccc1NC(=O)c1cccs1	0	211	84	7.4*	/	-3	4
SMILES	KLK7 zymogen act	T cell HTS	CR mimetic SO	MIN6 prolif-1	Rce1 inhib	V-ATPase pHluor	MIN6 prolif-2
COc1ccc(N2C(=NC(=O)C3CC3)SC3CS(=O)(=O)CC32)cc1Cl (configuration not stated)	0	155	101	11*	i	-1	0
O=C(N/N=C/C1CC=CCC1)c1cc2ccccc2cc1O (configuration not stated)	-1	220	102	-1	i	4	/
CC(=O)c1c(C)nc2cc(Cl)ccc2c1N	0	440	109	5.5*	i	6	6
CC(=O)N[C@@H]1C[C@@H]2O[C@@H](CO)CC[C@@H]2O[C@@H]1CCc1ccc(C#CC2(O)CCCC2)cc1	0	/	/	/	/	/	/
CCCCc1n[nH]c2c1/C(=N/OCC)CC(C)(C)C2	-1	293	95	9.1*	i	0	-6
Nc1ccn([C@@H]2O[C@H](C(=O)N[C@H](Cc3ccccc3)C(=O)N3CCN(CCO)CC3)[C@@H](O)[C@H]2O)c(=O)n1	0	/	/	/	/	/	/
c1ccc(Cn2ncc3c(NCc4ccco4)ncnc32)cc1	0	270	93	-2	i	0	/
CC(NS(=O)(=O)c1ccccc1)C1CC2CCC1C2 (configuration not stated)	0	514	113	-6	i	2	/
CCN(CC)C(=S)SCC(=O)c1c(C)[nH]c2ccccc12	0	458	83	0.0*	i	3	-6
CCNS(=O)(=O)c1ccc(NC(=O)c2cccnc2)cc1	0	367	107	11*	i	-6	-2
CCNC(=S)N1CCc2cc(OC)c(OC)cc2C1COc1ccc(OC)cc1 (configuration not stated)	0	i	111	3	i	-2	/
Cc1c(C)c2c(OCC(=O)NCc3ccccn3)cc3c(c2oc1=O)CCC(C)(C)O3	-24	327	77	0	i	1	/
CC(=O)CSc1nnc(-c2cnccn2)n1-c1ccccc1	-1	/	/	/	i	2	/
COc1ccc(OCCCC(=O)Nc2ccc(S(=O)(=O)N3CCOCC3)cc2)cc1	1	349	92	-2	/	1	/
Cc1ccc(NC(=O)Nc2cc(Cl)ccc2C2COC(=O)C2=N)cc1 (configuration not stated)	0	518	99	-1	i	-1	/
O=C(COC(=O)c1ccc2[nH]c3c(c2c1)CCCC3)Nc1ccccc1Cl	0	331	95	9.6*	i	-2	-1
COc1ccccc1Cc1c(-c2ccccc2)nc2ccc(C)cn12	0	/	/	/	/	/	/
O=C(NC1CCCCN(Cc2cccc(F)c2)C1=O)c1ccc2ccccc2c1 (configuration not stated)	0	/	/	/	/	/	/
CCCn1c(=N)c(S(=O)(=O)c2ccc(F)cc2)cc2c(=O)n3ccccc3nc21	1	469	107	17*	i	-2	-6
Cc1ccc(NP(=O)(Nc2ccc(C)cc2)Nc2ccc(C)cc2)cc1	-1	308	106	-3	i	-1	/
Cc1ccc2c(c1)C1CS(=O)(=O)N(CC(C)C)CN1C2 (configuration not stated)	0	/	/	/	/	/	/
CCOC(=O)C(CCCOc1ccccc1)C(=O)OCC	1	441	104	4	i	2	/
CCOC(=O)Nc1ccc([N+](=O)[O-])cc1OC	1	256	101	-3	i	2	/
